How the values were obtained:
[1] = melting temperature; fluorescence melt of hairpins on a sequencing array, two-state fit, raised by 9.35 °C to match UV melts; settings: sodium 0.088 M
Summary of the method: (§1)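 Library hairpins on a sequenced MiSeq flow cell carried annealed Cy3 and quencher oligos, and their Cy3 fluorescence was imaged in 50 mM Na-HEPES pH 8.0 with 25 mM NaCl, in 2.5 °C steps up to 60 °C. Signals were normalised to Cy3 before quenching and to control constructs. Melting temperature and folding enthalpy were obtained from bootstrapped two-state fits, combined by inverse-variance weighting across four replicates, and the fitted temperatures were then raised by 9.35 °C to match UV melts.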

[2] = folding enthalpy; higher = less favourable; fluorescence melt of hairpins on a sequencing array, two-state fit; settings: sodium 0.088 M
Summary of the method: as §1

Sequence	Tm [1] [°C]	folding enthalpy [2] [kcal/mol]
GCCCTGCGAAAGCAGTGC ((.((((....)))).))	58.5	-17.3
GCCCTGCGAAAGCATGGC (((.(((....))).)))	56.3	-48.3
GCCCTGCGAAAGCGGAGC ((.(.((....)).).))	51.5	-15.5
GCCCTGCGAAAGCTCGGC (((..((....))..)))	46.9	-19.3
GCCCTGCGAAAGCTGTGC ((.(.((....)).).))	38.9	-15.7
GCCCTGGCGAAAGCCGGC (((..(((....))))))	52	-11.1
GCCCTGGGAAACCGGGGC ((((.((....)).))))	66.2	-43.1
GCCCTGTCGAAAGACGGC (((..(((....))))))	44.5	-15.4
GCCCTTCGAAAGAAGGC (((.(((....))))))	52.9	-21.4
GCCGAACCGAAAGGTGGC (((..(((....))))))	53.1	-26.4
GCCGAACGAAAGTTGGGC (((.(((....))).)))	58.5	-38.8
GCCGAAGGAAACTCCGGC ((((.((....)).))))	48.3	-28
GCCGAAGGAAACTTCAGC ((.((((....)))).))	32.9	-11.7
GCCGACACGAAAGTGGGC (((..(((....))))))	53.1	-24.5
GCCGACGAAAGTCAGGGC ((((((....)))..)))	55.1	-36.8
GCCGACGAAAGTCCCGGC ((((((....)))..)))	49.6	-20.9
GCCGACGAAAGTCTAGGC ((((((....)))..)))	52.7	-34.1
GCCGAGCGAAAGCACAGC ((.(.((....)).).))	40.1	-15.1
GCCGAGCGAAAGCGCAGC ((.(.((....)).).))	49.4	-14.4
GCCGAGCGAAAGCGTGGC (((..((....))..)))	68.3	-25.4
GCCGAGCGAAAGCTGGC (((.(((....))))))	68.6	-25.1
GCCGAGGGAAACCCCAGC ((.(.((....)).).))	25.2	-11.3
GCCGAGGGAAACCCCGAC (.((.((....)).)).)	31	-13.8

Sequence	Tm [1] [°C]	folding enthalpy [2] [kcal/mol]
GCCGAGGGAAACCCCGGC ((((.((....)).))))	59.9	-40.2
GCCGATGGAAACATTGGC (((.(((....))).)))	54.6	-55.2
GCCGCAACGAAAGTTGGC (((..(((....))))))	48	-11.2
GCCGCAGGAAACCGCAGC ((.((.(....).)).))	31.2	-9.87
GCCGCAGGAAACCGCGAC (.(((.(....).))).)	35.9	-15.6
GCCGCAGGAAACTGTGGC (((.(((....))).)))	60.3	-39.4
GCCGCCCGAAAGGGGGC (((.(((....))))))	68.7	-18
GCCGCCGAAAGGCAAGGC ((((((....)))..)))	65.5	-24.6
GCCGCCGAAAGGCATGGC ((((((....)))..)))	63	-19.9
GCCGCCGAAAGGCCCGGC ((((((....)))..)))	48	-17.4
GCCGCCGAAAGGCGTGGC ((((((....)))..)))	60.1	-12.6
GCCGCCGCGAAAGCGGGC (((..(((....))))))	64	-5.71
GCCGCGCGAAAGCACAGC ((.(.((....)).).))	46.9	-13.6
GCCGCGCGAAAGCACTGC ((.(.((....)).).))	38.2	-18.7
GCCGCGCGAAAGCAGGGC (((..((....))..)))	61.5	-23.1
GCCGCGCGAAAGCGGAGC ((..(((....)))..))	52.5	-12.8
GCCGCGCGAAAGCGGTGC ((..(((....)))..))	58	-16.2
GCCGCGCGAAAGCTCCGC ((.(.((....)).).))	33.2	-7.61
GCCGCTCGAAAGAGGGC (((.(((....))))))	55.2	-22.9
GCCGCTGCGAAAGCAGGC (((..(((....))))))	65.1	-9.88
GCCGCTGGAAACAACGGC ((((.((....)).))))	54.3	-37.1
GCCGGAGGAAACTCTGGC (((.(((....))).)))	54.8	-34.6
GCCGGCGAAAGCCTAGGC ((((((....)))..)))	60.1	-24.5

Sequence	Tm [1] [°C]	folding enthalpy [2] [kcal/mol]
GCCGGCGAAAGCCTGGGC ((((((....)))..)))	60	-24.5
GCCGGGCCGAAAGGCGGC (((..(((....))))))	59.4	-17.6
GCCGGGCGAAAGCCTCGC ((..(((....)))..))	48.3	-11.1
GCCGGGCGAAAGCGGGGC (((..((....))..)))	63.3	-22.9
GCCGGGCGAAAGCTCCGC ((.(.((....)).).))	45.2	-13.1
GCCGGGCGAAAGCTCTGC ((.(.((....)).).))	41.4	-18.5
GCCGGGCGAAAGCTTGGC (((..((....))..)))	65.3	-24.4
GCCGGGGGAAACCCCAGC ((.((((....)))).))	50.3	-21.2
GCCGGGGGAAACTCCGGC (((((.(....).)))))	68.5	-39.3
GCCGGTACGAAAGTAGGC (((..(((....))))))	48.7	-24.7
GCCGGTCGAAAGACAGGC (((.(((....))).)))	69	-41.7
GCCGGTGGAAACACCGAC (.(((((....))))).)	55.3	-12.4
GCCGTCCGAAAGGAGGC (((.(((....))))))	58.4	-27.4
GCCGTCGAAAGACCGGC ((((((....))).)))	60.5	-36.8
GCCGTCGAAAGACCGGGC ((((((....)))..)))	50.3	-22.1
GCCGTCGAAAGACTGGGC ((((((....)))..)))	53.7	-26.4
GCCGTCGGAAACGATGGC (((.(((....))).)))	65.5	-41.1
GCCGTCTCGAAAGAGGGC (((..(((....))))))	50.6	-24.9
GCCGTGCCGAAAGGCGGC (((..(((....))))))	66.8	-13.9
GCCGTGCGAAAGCATCGC ((..(((....)))..))	50.2	-11.1
GCCGTGCGAAAGCCAGGC (((..((....))..)))	62.8	-23.9
GCCGTGCGAAAGCTCCGC ((.(.((....)).).))	40.4	-11.2
GCCGTGGGAAACCACGAC (.(((((....))))).)	52	-14.8

Sequence	Tm [1] [°C]	folding enthalpy [2] [kcal/mol]
GCCGTTCCGAAAGGAGGC (((..(((....))))))	50.7	-24.4
GCCGTTGGAAACAGCGGC ((((.((....)).))))	60.3	-39.8
GCCGTTGGAAACGATGGC (((.(.(....).).)))	42.9	-23.1
GCCTAAGGAAACTTGGGC (((.(((....))).)))	48.9	-37
GCCTAATCGAAAGATGGC (((..(((....))))))	44.1	-27.4
GCCTACGAAAGTACGGC ((((((....))).)))	51.5	-28.8
GCCTACGGAAACGTAAGC ((.((((....)))).))	36.1	-19.8
GCCTAGCGAAAGCTAAGC ((.((((....)))).))	48.9	-17.1
GCCTAGCGAAAGCTCTGC ((..(((....)))..))	34.3	-11.7
GCCTAGCGAAAGCTGGC (((.(((....))))))	64.8	-29.2
GCCTAGCGAAAGCTTTGC ((..(((....)))..))	33.4	-12
GCCTAGGCGAAAGCCGGC (((..(((....))))))	65.8	-13.3
GCCTAGGGAAACCCAGGC ((((.((....)).))))	50.6	-31.6
GCCTAGGGAAACTTAGGC (((((.(....).)))))	47.5	-31.6
GCCTATGGAAACATAAGC ((.((((....)))).))	27.6	-15.6
GCCTCATCGAAAGATGGC (((..(((....))))))	43.8	-10.1
GCCTCCCGAAAGGGTGGC (((.(((....))).)))	67.9	-36.1
GCCTCCGAAAGGACCGGC ((((((....)))..)))	43.1	-25
GCCTCCGGAAACGGGGGC (((.(((....))).)))	67.1	-31
GCCTCCTCGAAAGAGGGC (((..(((....))))))	43.9	-9.35
GCCTCGCGAAAGCAAGGC ((((.((....)).))))	65.1	-30

Reference: the array DNA melting data of Ke et al. (doi:10.1101/2024.01.08.574731)
